A selection: hits, their analogues and other compounds. The true share with any hit is near 3.8%.
hERG protect = compounds protecting human hERG from proarrhythmic drug block; Q12809; CHO-hERG, FluxOR thallium flux, dofetilide IC70 present; activation (rescue from dofetilide block), less the hit threshold, % at 10 µM; 0.51% of 310,000 active; AID 1511;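 active = activation above the mean of controls blocked by dofetilide plus 5 SD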;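 note: thallium influx through hERG after potassium depolarization seen as dye fluorescence rise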
KCNQ1 block = human KCNQ1 channel inhibition. P51787. CHO-K1 KCNQ1, FluxOR thallium flux fluorescence; hits give high values. B-score at 10 µM. 1.3% of 310,000 active. AID 2642;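 active = compounds whose thallium flux B-score, printed positive for inhibition, exceeds three library SD while starting fluorescence stays within three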;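 note: channel opened by potassium depolarization with thallium stimulus after 20 min compound exposure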
KCNK9 inh = inhibitors of human KCNK9 two-pore domain potassium channel. HEK293 KCNK9, FluxOR thallium flux fluorescence; hits give low values. B-score at 10 µM. 1.2% of 310,000 active. Q9NPC2. AID 488922;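 active = ratio B-score over 3 SD below the library mean, with starting fluorescence within 5 SD of its mean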;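 note: negative B-score means less thallium flux so channel inhibition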
KCNK3 block = human KCNK3 channel inhibition, primary screen. O14649. CHO-KCNK3 thallium flux, FluxOR fluorescence; hits give low values. B-score at 10 µM. 0.84% of 340,000 active;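 active = B-score under library mean minus 4 SD, starting fluorescence ratio at most library mean plus 5 SD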;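 note: more negative B-score means stronger inhibition of thallium flux through KCNK3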
Target sequence (O14649 whole entry, looked up): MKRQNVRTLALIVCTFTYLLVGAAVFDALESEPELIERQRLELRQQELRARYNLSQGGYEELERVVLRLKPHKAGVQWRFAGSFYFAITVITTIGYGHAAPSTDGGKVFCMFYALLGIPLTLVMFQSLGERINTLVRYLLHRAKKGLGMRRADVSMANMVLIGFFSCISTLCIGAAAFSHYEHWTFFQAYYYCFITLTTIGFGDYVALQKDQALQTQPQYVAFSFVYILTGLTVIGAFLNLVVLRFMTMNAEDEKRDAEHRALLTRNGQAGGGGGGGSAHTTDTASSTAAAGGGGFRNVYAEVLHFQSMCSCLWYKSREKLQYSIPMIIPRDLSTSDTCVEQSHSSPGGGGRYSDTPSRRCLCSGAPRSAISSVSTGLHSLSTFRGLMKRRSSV
Kir21 block = Kir2.1 (mouse) channel inhibition | P35561 | HEK293-Kir2.1, FluxOR thallium flux fluorescence; hits give low values | B-score at 10 µM | 0.85% of 310,000 active;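 active = fluorescence ratio B-score at or below minus 3 SD of library scores, with starting-brightness B-score within 2 SD, cut at about -4.2 in these data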;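 note: channel flux triggered by added potassium and thallium sulfate stimulus; B-score of peak minus minimum fluorescence over baseline after thallium stimulus; more negative B-score means stronger Kir2.1 block with less thallium influx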
KCNQ1 act = potentiates or activates the human KCNQ1 potassium channel | B-score at 10 µM | AID 2648 | CHO-K1 KCNQ1, thallium flux FluxOR fluorescence; hits give high values | 0.35% of 310,000 active;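 active = fluorescence ratio B-score, a plate-corrected score, at least three library SD, with initial intensity B-score within 5 SD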
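Material: CHO-K1 cells stably expressing KCNQ1. Medium: assay buffer for compound exposure, DMSO matched across wells. Reagent: K+/Tl+ depolarizing stimulus. Compound dosing: single-concentration screen. Times: 37 °C overnight plating, 90-min dark dye load, 20-min compound pretreatment. Technique: FluxOR Tl+ flux fluorescence.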
* hit, by the source's call; i = inactive; . = no result shown.

SMILES	hERG protect	KCNQ1 block	KCNK9 inh	KCNK3 block	Kir21 block	KCNQ1 act
COc1ccc(C(C)=O)cc1COC(=O)c1cccnc1Cl	-3.8	i	i	i	1.13	i
C[C@H](CO)N1C[C@H](C)[C@@H](CN(C)C(=O)Nc2ccc(C(F)(F)F)cc2)Oc2c(NC(=O)Nc3ccc4c(c3)OCO4)cccc2C1=O	.	.	.	-8.98*	.	.
COc1cc(F)c(S(=O)(=O)N2CCOc3ccccc32)cc1OC	-3.9	i	i	i	-5.26*	i
CCOC(=O)Cn1c(=N)n(CCOc2cccc(C)c2)c2ccccc21	.	.	.	i	.	.
CCN1C=C(Cc2cccs2)C2=C(C1)C(c1cccs1)C(C#N)=C(N)O2 (stereo not drawn)	-24.4	i	-7.42*	-8.99*	-0.02	i
Cc1ccccc1OCc1nnc(SCC(=O)O)n1-c1ccccc1	-1.6	i	i	i	-0.07	i
COc1cc(OC)cc(C(=O)NC(=S)Nc2ccc3oc(=O)ccc3c2)c1	-10.4	i	i	i	-0.05	i
COc1ccc(C(=O)Nc2sc(C)c(-c3ccccc3)c2C#N)cc1OC	-4.9	6*	i	-10.6*	-0.34	i
O=[N+]([O-])c1c(NCCO)cc(N2CCCCCC2)c2nonc12	-5.7	i	i	i	0.19	i
COc1ccccc1NC(=O)CN1CCN(CC(=O)Nc2ccccc2F)CC1	.	.	.	i	.	.
O=C(NCCNCc1ccc(F)cc1)c1ccco1	-3.6	i	i	i	-1.41	i
Cc1ccc(S(=O)(=O)NCCSc2nnnn2-c2ccccc2)cc1	-0.3	i	i	i	-7.08*	i
COc1ccc(OCC(=O)NNC(=O)C(=O)Nc2cc(OC)ccc2OC)cc1	14.7*	i	i	i	-0.4	i
CC12CCC(C(=O)OC3CCCCC3)(OC1=O)C2(C)C (stereo not drawn)	5.8*	i	i	i	-1.55	i
Cc1cc(C)nc(Nc2ccccc2Br)n1	-2.5	i	i	i	-0.28	i
Cc1cc(NC(=O)CSc2ncc(C(=O)O)n2-c2ccc(F)cc2)no1	.	.	.	i	.	.
COc1ccc(C(=O)Nc2ccccc2N2CCCC2)cc1	-5.9	i	i	i	0.5	i
COC(=O)c1ccccc1NC(=O)c1cc(C)no1	0.2	i	i	i	-0.14	i
S=c1[nH]cnc2scc(-c3ccc(Cl)cc3)c12	23.4*	i	i	i	-0.01	19*
CN(CCOCCOc1ccc(Cl)cc1Br)Cc1ccccc1	-14.1	i	i	i	-7.29*	i
Cc1ccccc1Nc1cc(C(=O)NCc2ccco2)c2ccccc2n1	-8.5	i	i	i	-2.07	i
O=C(Cn1ncc2c(=O)oc3ccccc3c21)N1CCN(C(=O)c2ccco2)CC1	-11.6	i	i	i	1.25	8*
c1ccc(Cc2nc3ccccc3n2Cc2ccccc2)cc1	-17.1	i	i	i	-7.25*	i
Cc1ccc(NC(=O)c2cccc(OCc3c(C)noc3C)c2)c(C)c1	-10.7	i	i	i	0.03	i
CCOCCCNC(=O)C(c1ccc(Cl)cc1)N1CCC2(CC1)OCCO2 (stereo not drawn)	8.6*	i	i	i	-0.14	i
Cn1c(=O)c(Oc2ccc(Cl)cc2)c(O)c2ccccc21	-7.0	i	i	i	0.84	i
Cc1ccc(OCC(=O)NNC(=O)C(=O)NC(C)(C)C)cc1	2.7	i	i	i	1.63	8*
COc1cc(/C=C2\C(=O)N(C)C(=S)N2C)ccc1O	-4.8	i	i	i	-1.38	15*
Cc1ccc(S(=O)(=O)N2CCN=C2SCc2ccc(Cl)c(Cl)c2)cc1	-1.7	i	i	i	-0.55	i
Cc1ccc(NC(=S)NNC(=O)C2CC2c2ccc(C)cc2)cc1 (stereo not drawn)	-6.0	i	i	i	-1.17	i

Screening data: PubChem BioAssay, Johns Hopkins Ion Channel Center
